Measurements published in article PMC4058332 (ChemMedChem, 2013).
Entries after “also recorded” stand apart in the source; their conditions may differ.

Experiments:
uPAR = uPAR (Homo sapiens, UniProt Q03405); test: Fluorescence polarization competition assay, displacement of AE147-FAM peptide; assay type: binding; details: uPAR 320 nM, AE147-FAM 100 nM
Outline: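 Competition binding: test compound diluted in DMSO, then in PBS with 0.01% Triton X-100 (final 100 μM to 0.046 μM). uPAR preincubated with compound ≥15 min, then fluorescein-labelled AE147 peptide added (final uPAR 320 nM, peptide 100 nM, DMSO 2%). Duplicate wells; polarization read at ex 485/em 530 nm. mP values converted to % inhibition; Ki from an online Ki calculator.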

MDA-MB-231 cells [1] = test: Cell viability by MTT assay, 3 days; assay type: cell-based; details: Homo sapiens, MDA-MB-231, read-out: IC50, MTT
Outline: (§1)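 Cells (10^4/well) plated overnight, then exposed to test compound or DMSO control for 3 days. Viability by MTT, absorbance 570 nm with 630 nm reference. Culture: MDA-MB-231 and PANC-1 in DMEM, AsPC-1 in RPMI medium, each with 10% FBS and 1% penicillin/streptomycin, 37°C, 5% CO2.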

AsPC-1 cells = test: Cell viability by MTT assay, 3 days; assay type: cell-based; details: Homo sapiens, ASPC1, read-out: IC50, MTT
Outline: as §1

PANC-1 cells = test: Cell viability by MTT assay, 3 days; assay type: cell-based; details: Homo sapiens, PANC-1, read-out: IC50, MTT
Outline: as §1

MDA-MB-231 cells [2] = test: Apoptosis assay, flow cytometry with Annexin V-FITC and PI staining; assay type: cell-based; details: 24 h; for Percentage apoptosis: Annexin V-positive/PI-negative cells; for Percentage necrosis: Annexin V-positive/PI-positive cells
Outline: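 MDA-MB-231 cells exposed 24 h to test compound at increasing concentrations or 1% DMSO, stained with Annexin V-FITC and PI, and analysed by flow cytometry. Apoptotic = Annexin V-positive/PI-negative; necrotic = Annexin V-positive/PI-positive, each as % of cells.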

[3] = tested on: phospho-p44/42 MAPK in MDA-MB-231 cells; test: Western blot analysis of p44/42 MAPK phosphorylation; assay type: cell-based; details: 50 μM, 30 min, serum starved cells on fibronectin
Outline: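 Serum-starved MDA-MB-231 cells (1.5 × 10^6/well) plated on wells coated with 30 ng μl-1 fibronectin, with 50 μM test compound or DMSO, for 30 min. Lysed in RIPA with protease/phosphatase inhibitors. 30 μg protein run on 10% SDS-PAGE and blotted. Probed overnight at 4°C with phospho-p44/42 (Thr202/Tyr204) or total p44/42 antibodies (1:2000), then fluorescent secondaries; actin loading control.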

[4] = tested on: NF-κB, HIF1α and ERK in MDA-MB-231 cells; test: Luciferase reporter assay; assay type: cell-based; details: 25 μM
Outline: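 MDA-MB-231 cells transfected with pathway-focused reporters (NF-κB, hypoxia, MAPK/ERK); medium switched to complete DMEM (10% FBS) 16 h after transfection. Test compound (25 μM) added at 46 h; dual-luciferase readout (firefly/Renilla) at 48 h. Fold change = normalized ratio of treated reporter divided by that of untreated reporter; triplicate.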

MDA-MB-231 invasion = test: Matrigel Boyden chamber invasion assay; assay type: cell-based
Outline: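 Matrigel invasion chambers; insert underside coated with 30 ng μl-1 fibronectin overnight at 4 °C; inserts equilibrated 2 h in serum-free medium. After 4 h starvation, 5 × 10^4 MDA-MB-231 cells in 0.1% FBS medium with test compound or 1% DMSO placed upper; 10% FBS medium with same compound lower. After 16 h at 37°C, invaded cells methanol-fixed, hematoxylin-stained, counted in ten 200× fields.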

MDA-MB-231 migration = test: Wound healing migration assay; assay type: cell-based
Outline: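 Confluent MDA-MB-231 monolayers scratched with a pipette tip, washed, and cultured in complete medium with test compound. Wound closure measured as distance between wound edges in three random regions immediately after wounding and at 16 h and 40 h, by microscopy.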

MDA-MB-231 cells [5] = test: Cell viability by MTT at 16 h, time frame of invasion and migration studies; assay type: cell-based
Outline: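 MDA-MB-231 viability read by MTT after 16 h exposure to test compound, matching the time frame of the invasion and migration assays.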

[6] = tested on: MDA-MB-231 matrix metalloproteinase (MMP-9) activity; test: Gelatin zymography; assay type: cell-based; details: read-out: IC50, MMP-9 activity, 24 h treatment
Outline: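 MDA-MB-231 cells treated with test compound 24 h in serum-free medium. Conditioned medium concentrated and run on 7.5% SDS gels with 1 mg/mL gelatin. Gels washed twice in 2.5% Triton X-100 (30 min, room temperature), incubated 36 h at 37 °C in 50 mM Tris-HCl pH 7.6, 200 mM NaCl, 10 mM CaCl2, 0.02% Brij 35. Coomassie-stained; clear MMP-9 bands quantified by imaging.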

MDA-MB-231 cell adhesion = test: Cell adhesion to fibronectin; assay type: cell-based; details: Homo sapiens, MDA-MB-231, read-out: IC50, cell adhesion
Outline: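 Wells coated with 15 ng μl-1 fibronectin overnight at 4 °C, blocked 1 h with 2% BSA/PBS. MDA-MB-231 cells serum-starved 4 h, suspended at 2.5 × 10^4 cells ml-1 in 0.1% FBS DMEM with test compound at various concentrations or DMSO, and held 90 min at 37 °C. Washed three times with PBS; adherent cells by MTT (570/630 nm).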

[7] = target: urokinase receptor (uPAR) (UniProt Q03405); test: fluorescence polarisation
urokinase receptor (uPAR), sequence (Q03405 23-305): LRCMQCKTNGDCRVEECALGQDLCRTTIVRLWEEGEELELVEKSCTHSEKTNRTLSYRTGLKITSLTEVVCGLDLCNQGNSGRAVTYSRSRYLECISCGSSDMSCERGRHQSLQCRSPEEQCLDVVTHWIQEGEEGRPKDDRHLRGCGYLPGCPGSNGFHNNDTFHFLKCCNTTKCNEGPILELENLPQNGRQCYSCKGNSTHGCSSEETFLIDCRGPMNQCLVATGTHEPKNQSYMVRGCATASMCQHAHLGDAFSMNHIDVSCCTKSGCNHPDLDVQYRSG

uPAR, sequence (Q03405 23-335): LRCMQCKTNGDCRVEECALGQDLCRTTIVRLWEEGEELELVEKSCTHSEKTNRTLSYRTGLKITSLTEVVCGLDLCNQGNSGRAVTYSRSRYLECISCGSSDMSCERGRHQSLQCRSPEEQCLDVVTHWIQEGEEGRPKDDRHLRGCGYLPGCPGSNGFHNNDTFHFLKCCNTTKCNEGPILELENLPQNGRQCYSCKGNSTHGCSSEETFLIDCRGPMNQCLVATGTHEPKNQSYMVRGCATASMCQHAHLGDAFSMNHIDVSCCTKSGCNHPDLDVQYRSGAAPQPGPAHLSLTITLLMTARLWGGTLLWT

Molecule | Ki (uPAR; Ki) [µM] | Percentage apoptosis (MDA-MB-231 cells [2]; 1 μM) [%] | Percentage necrosis (MDA-MB-231 cells [2]; 1 μM) [%] | Percentage apoptosis (MDA-MB-231 cells [2]; 10 μM) [%] | Percentage necrosis (MDA-MB-231 cells [2]; 10 μM) [%] | Percentage apoptosis (MDA-MB-231 cells [2]; 25 μM) [%] | Percentage necrosis (MDA-MB-231 cells [2]; 25 μM) [%] | Percentage apoptosis (MDA-MB-231 cells [2]; 50 μM) [%] | Percentage necrosis (MDA-MB-231 cells [2]; 50 μM) [%] | effect on p44/42 MAPK phosphorylation [3] | other results
COc1cc(NC(=O)c2cnn(-c3ccc(C)c(C)c3)c2C2CCNCC2)cc(C(F)(F)F)c1 [1e, 1-(3,4-dimethylphenyl)-N-(3-methoxy-5-(trifluoromethyl)phenyl)-5-(piperidin-4-yl)-1H-pyrazole-4-carboxamide] | 51.2 | – | – | – | – | – | – | – | – | – | –
Cc1ccc(-n2ncc(C(=O)Nc3ccccc3OCc3ccccc3)c2C2CCNCC2)cc1C [1f, N-(2-(benzyloxy)phenyl)-1-(3,4-dimethylphenyl)-5-(piperidin-4-yl)-1H-pyrazole-4-carboxamide] | 17.2 | 3 | 7 | 45 | 15 | 76 | 8 | 61 | 21 | significantly impaired | IC50 (MDA-MB-231 cells [1]): 25 µM; IC50 (AsPC-1 cells): 14 µM; IC50 (PANC-1 cells): 22 µM; effect on NF-κB, HIF1α and ERK reporter pathways [4]: impaired all three pathways; effect on invasion (MDA-MB-231 invasion; 10 μM): inhibited invasion; effect on invasion (MDA-MB-231 invasion; 25 μM): completely inhibited invasion; also recorded: complete inhibition of invasion; IC50 (MDA-MB-231 invasion; Homo sapiens, MDA-MB-231, read-out: IC50, invasion): < 10 µM; inhibition at 25 µM (MDA-MB-231 migration; Homo sapiens, MDA-MB-231, read-out: inhibition of cell migration): 70%; inhibition at 10 µM (MDA-MB-231 cells [5]; Homo sapiens, MDA-MB-231, 16 h, read-out: inhibition of cell growth): 20%; IC50 [6]: 28 µM; IC50 (MDA-MB-231 cell adhesion): ~25 µM
Cc1ccc(-n2ncc(C(=O)NCCc3ccc(F)cc3)c2C2CCNCC2)cc1C [1g, 1-(3,4-dimethylphenyl)-N-(4-fluorophenethyl)-5-(piperidin-4-yl)-1H-pyrazole-4-carboxamide] | 28.3 | – | – | – | – | – | – | – | – | – | –
Cc1ccc(-n2ncc(C(=O)Nc3ccc(C(C)C)cc3)c2C2CCNCC2)cc1C [1h, 1-(3,4-dimethylphenyl)-N-(4-isopropylphenyl)-5-(piperidin-4-yl)-1H-pyrazole-4-carboxamide] | 63.3 | – | – | – | – | – | – | – | – | – | –
CCCc1ccc(NC(=O)c2cnn(-c3ccc(C)c(C)c3)c2C2CCNCC2)cc1 [1i, 1-(3,4-dimethylphenyl)-5-(piperidin-4-yl)-N-(4-propylphenyl)-1H-pyrazole-4-carboxamide] | 31.9 | 11 | 7 | 6 | 9 | 46 | 10 | 86 | 12 | significantly impaired | –
CCOc1ccccc1NC(=O)C1CC(=O)N(c2ccc(OC)cc2)C1c1ccc(OC)cc1 (stereo not shown) [compound 3, N-(2-ethoxyphenyl)-1,2-bis(4-methoxyphenyl)-5-oxopyrrolidine-3-carboxamide] | – | 2 | 6 | 1 | 3 | 2 | 8 | 4 | 7 | no inhibition | effect on invasion (MDA-MB-231 invasion; 25 μM): moderate inhibition of invasion; inhibition at 25 µM (MDA-MB-231 invasion; Homo sapiens, MDA-MB-231, read-out: inhibition of cell invasion): 50%; effect on migration (MDA-MB-231 migration; 25 μM, wound healing): no effect on migration; cytotoxicity (MDA-MB-231 cells [5]; 25 μM, MTT at 16 h): not cytotoxic
COc1ccc(N2C(=O)CCC(C(=O)Nc3ccc(OC)cc3OC)C2c2ccc(F)cc2)cc1 (stereo not drawn) [compound 4, anti-N-(2,4-dimethoxyphenyl)-2-(4-fluorophenyl)-1-(4-methoxyphenyl)-6-oxopiperidine-3-carboxamide] | – | 4 | 3 | 2 | 14 | 3 | 6 | 3 | 5 | no inhibition | Ki (uPAR): 18.9 µM
fluorescently-labeled AE147 peptide AE147-FAM | – | – | – | – | – | – | – | – | – | – | Kd [7]: 0.499 µM
